Results: ChEMBL document CHEMBL4831478, “Bispecific Estrogen Receptor α Degraders Incorporating Novel Binders Identified Using DNA-Encoded Chemical Library Screening” (J Med Chem, 2021)

Tests used:
Estrogen receptor [1] = target: Estrogen receptor (Homo sapiens, UniProt P03372, Y537S); assay: Binding affinity to ERalpha Y537S mutant (unknown origin) expressed in Escherichia coli preincubated for 15 mins followed by ligand addition and measured after 1 hr by fluorescent polarization assay
In short: (§1)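 ERα LBD (aa 307–554), WT or D538G, S463P, Y537S, with N-terminal Avi-Tev-His tag, expressed in E. coli T7 Express (20 °C, 12 h, IPTG). Purified by Ni-NTA then size exclusion. Compound preincubated with protein 15 min, fluorescent ligand added, 1 h at room temperature. FP read ex 485/em 535 nm; duplicate runs averaged.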

Estrogen receptor [2] = target: Estrogen receptor (Homo sapiens, UniProt P03372, D538G); assay: Binding affinity to ERalpha D538G mutant (unknown origin) expressed in Escherichia coli preincubated for 15 mins followed by ligand addition and measured after 1 hr by fluorescent polarization assay; in short: as §1
Estrogen receptor (Homo sapiens, UniProt P03372, D538G), sequence (P03372 whole entry D538G): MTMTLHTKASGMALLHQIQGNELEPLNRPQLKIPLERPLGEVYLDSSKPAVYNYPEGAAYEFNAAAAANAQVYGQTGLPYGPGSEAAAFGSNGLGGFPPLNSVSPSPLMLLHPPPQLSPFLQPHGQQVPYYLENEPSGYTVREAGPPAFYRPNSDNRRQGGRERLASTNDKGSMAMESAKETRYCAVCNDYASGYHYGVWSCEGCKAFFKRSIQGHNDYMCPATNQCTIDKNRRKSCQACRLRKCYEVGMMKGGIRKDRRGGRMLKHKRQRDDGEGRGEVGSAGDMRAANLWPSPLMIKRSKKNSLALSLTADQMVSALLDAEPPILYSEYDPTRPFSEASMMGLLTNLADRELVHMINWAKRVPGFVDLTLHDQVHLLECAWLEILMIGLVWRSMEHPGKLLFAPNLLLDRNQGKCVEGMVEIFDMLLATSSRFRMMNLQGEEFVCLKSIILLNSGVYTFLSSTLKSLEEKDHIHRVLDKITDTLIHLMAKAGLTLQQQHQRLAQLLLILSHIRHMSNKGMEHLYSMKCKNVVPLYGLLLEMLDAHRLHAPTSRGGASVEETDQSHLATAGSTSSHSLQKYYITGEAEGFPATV

[3] = AUCinfinity in CD1 mouse at 10 mg/kg, sc administered as single dose […]; assay type: ADME, organism-based; parameters: route subcutaneous, dose 10 mg/kg; details: in vivo
[4] = Plasma protein binding in human; assay type: ADME, cell-free; details: read-out: PPB
MCF7 [5] = assay: Antiproliferative activity against human MCF7 cells assessed as growth inhibition preincubated with estradiol for 30 mins followed by compound addition and measured after 72 hrs by CellTiter-Glo assay; assay type: functional
Estrogen receptor [6] = target: T1, Estrogen receptor (Homo sapiens, UniProt P03372); assay: Binding affinity to recombinant His-tagged ERalpha LBD (307 to 554 residue) (unknown origin) expressed in Escherichia coli preincubated for 15 mins followed by ligand addition and measured after 1 hr by fluorescent polarization assay; in short: as §1
T1 sequence (P03372 whole entry): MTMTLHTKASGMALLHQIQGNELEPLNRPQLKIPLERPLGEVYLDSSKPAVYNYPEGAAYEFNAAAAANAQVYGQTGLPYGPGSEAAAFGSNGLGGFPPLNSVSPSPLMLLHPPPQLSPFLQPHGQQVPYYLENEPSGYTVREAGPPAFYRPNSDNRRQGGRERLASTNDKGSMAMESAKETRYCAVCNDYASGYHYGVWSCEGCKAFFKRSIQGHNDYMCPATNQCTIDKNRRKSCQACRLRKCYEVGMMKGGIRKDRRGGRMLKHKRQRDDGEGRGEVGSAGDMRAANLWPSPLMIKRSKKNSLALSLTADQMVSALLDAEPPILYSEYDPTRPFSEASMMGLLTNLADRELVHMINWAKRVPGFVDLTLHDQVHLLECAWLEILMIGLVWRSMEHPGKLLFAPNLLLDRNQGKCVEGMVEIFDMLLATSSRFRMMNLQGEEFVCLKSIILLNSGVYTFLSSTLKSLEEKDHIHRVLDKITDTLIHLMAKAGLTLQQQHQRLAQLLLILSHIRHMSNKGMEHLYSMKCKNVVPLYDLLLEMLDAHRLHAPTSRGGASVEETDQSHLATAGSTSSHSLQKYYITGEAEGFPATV

[7] = Bioavailability in CD1 mouse at 10 mg/kg, sc administered as single dose […]; assay type: ADME, organism-based; details: in vivo
[8] = Cmax in CD1 mouse at 10 mg/kg, sc administered as single dose […]; assay type: ADME, organism-based; parameters: route subcutaneous, dose 10 mg/kg; details: in vivo
[9] = Microsomal stability in human liver microsomes assessed as intrinsic clearance measured upto 60 mins; assay type: ADME, Microsome; details: read-out: CLH
In short: (§2)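 Compounds at 2 μM final incubated with pooled human or male mouse liver microsomes. Percent remaining measured at 0, 15, 30, 45 and 60 min and used to calculate in vitro half-life.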

[10] = Clearance in CD1 mouse at 0.3 mg/kg, iv administered as cassette dosing […]; assay type: ADME, organism-based; details: in vivo
[11] = Solubility of compound; assay type: physicochemical
MCF7 [12] = assay: Antiproliferative activity against human MCF7 cells assessed as growth inhibition preincubated with estradiol for 30 mins followed by compound addition and measured after 7 days by CellTiter-Glo assay; assay type: functional; details: MCF7, 168 h, time 7 day
In short: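 MCF7 cells seeded in hormone-deprived media for 72 h. All wells except minimum-signal controls received 0.1 nM estradiol for 30 min, then compound in a 10-point dose series. Incubated 7 days at 37 °C, 5% CO2; ATP content read by CellTiter-Glo 2.0. Duplicate runs averaged.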

[13] = Volume of distribution at steady state in CD1 mouse at 0.3 mg/kg, iv administered as cassette dosing […]; assay type: ADME, organism-based; details: in vivo, read-out: Vdss
[14] = Half life in CD1 mouse at 0.3 mg/kg, iv administered as cassette dosing […]; assay type: ADME, organism-based; details: in vivo
Estrogen receptor [15] = target: T1, Estrogen receptor; assay: Induction of ERalpha degradation in human MCF7 cells assessed as decrease in ERalpha protein expression incubated for 48 hrs by Western blot analysis; assay type: cell-based
[16] = Apparent permeability of compound across apical to basolateral side in MDCK cells; assay type: ADME, cell-based, Canis lupus familiaris; details: dog
[17] = Microsomal stability in mouse liver microsomes assessed as intrinsic clearance measured upto 60 mins; assay type: ADME, Microsome; details: read-out: CLH; in short: as §2
[18] = Half life in CD1 mouse at 10 mg/kg, sc administered as single dose […]; assay type: ADME, organism-based; details: in vivo
Estrogen receptor [19] = target: Estrogen receptor (Homo sapiens, UniProt P03372, S463P); assay: Binding affinity to ERalpha S463P mutant (unknown origin) expressed in Escherichia coli preincubated for 15 mins followed by ligand addition and measured after 1 hr by fluorescent polarization assay; in short: as §1
Estrogen receptor (Homo sapiens, UniProt P03372, S463P), sequence (P03372 whole entry S463P): as the sequence (P03372 whole entry D538G) above, with S463P, G538D counted along it

Estrogen receptor [20] = target: T1, Estrogen receptor; assay: Induction of ERalpha degradation in human MCF7 cells assessed as decrease in ERalpha protein expression incubated for 48 hrs under hormone-deprived medium by Western blot analysis; assay type: cell-based
In short: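 In-cell western: MCF7 seeded in hormone-deprived media for 72 h, then 10-point dose series in the same media for 48 h. Minimum-signal control compound at 1 μM. Cells fixed (4% formaldehyde), permeabilized (0.1% Triton X-100), blocked (3% fish gelatin), stained for ERα and α-tubulin, imaged; ERα normalized to tubulin.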

Estrogen receptor [21] = target: T1, Estrogen receptor; assay: Induction of ERalpha degradation in human MCF7 cells assessed as decrease in ERalpha protein expression incubated for 24 hrs by Western blot analysis; assay type: cell-based
MCF7 [22] = assay: Antiproliferative activity against human MCF7 cells assessed as growth inhibition preincubated with estradiol for 30 mins followed by compound addition and measured after 7 days by CellTiter-Glo assay; details: MCF7, 7 days
MCF7 [23] = assay: Antitumor activity against human MCF7 cells xenografted in CD1 mouse assessed as tumor growth inhibition at 3 mg/kg, sc administered once daily for 28 days by caliper method; details: 672 h, read-out: TGI
[24] = Toxicity in CD1 mouse xenografted with human MCF7 cells assessed as change in body weight at 3 mg/mouse, sc administered once weekly for 28 days; details: in vivo, 672 h
[25] = target: T2, Estrogen receptor (Homo sapiens) (UniProt P03372); assay: Induction of ERalpha degradation in human MCF7 cells assessed as degradation maximum incubated for 48 hrs under starved CSS media condition by Western blot analysis relative to control; assay type: cell-based
T2 sequence (whole entry): T1 sequence (P03372 whole entry)
In short: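 MCF7 cells in hormone-deprived media (agonist mode) or full-serum media (antagonist mode) were treated with 1 μM compound over a 48 h time course. Cells were lysed and ERα was detected by western blot, with tubulin as the normalizer.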

Estrogen receptor (Homo sapiens, UniProt P03372, Y537S), sequence (P03372 whole entry Y537S, the tested form may be a part): as the sequence (P03372 whole entry D538G) above, with Y537S, G538D counted along it

IC50 (Estrogen receptor [1]) [nM]	IC50 (Estrogen receptor [2]) [nM]	GI50 (MCF7 [5]) [nM]	IC50 (Estrogen receptor [6]) [nM]	GI50 (MCF7 [12]) [nM]	IC50 (Estrogen receptor [19]) [nM]	SMILES	further results
332	269	> 10000	17	165	170	Cc1ncsc1-c1ccc([C@H](C)NC(=O)[C@@H]2C[C@@H](O)CN2C(=O)[C@H](NC(=O)COCc2cn(CCOc3ccc(N(Cc4cccc(O)c4Cl)CC4(c5ccccc5F)CCCC4)cc3)nn2)C(C)(C)C)cc1	AUC(0-inf) [3]: 9.8 µM·h; fraction unbound [4]: < 0.004; bioavailability [7]: 83%; Cmax [8]: 1500 nM; microsomal CLint [9]: 31 µL/min/mg; clearance [10]: 20 mL/min/kg; solubility [11]: < 0.2 µM; Vd [13]: 1.24 L/kg; half-life [14]: 2.7 h; DC50 (Estrogen receptor [15]): 4.2 nM; Papp A→B [16]: < 0.1 ×10⁻⁶ cm/s; microsomal CLint [17]: 199 µL/min/mg; half-life [18]: 21 h
8.1	287	> 10000	11	247	21	Cc1ncsc1-c1ccc([C@H](C)NC(=O)[C@@H]2C[C@@H](O)CN2C(=O)[C@@H](NC(=O)COCc2cn(CCOc3ccc(Cn4c(-c5ccc(O)cc5)c(C)c5cc(O)ccc54)cc3)nn2)C(C)(C)C)cc1	DC50 (Estrogen receptor [20]): 20 nM
			> 10000			Oc1cccc(CN(CCN2CCCCC2)CC2(c3ccccc3F)CCCC2)c1Cl	
			52	> 10000		CN[C@H](C)C(=O)N[C@H](C(=O)N1CCC[C@H]1c1nc(C(=O)c2ccc(F)cc2)cs1)C1CCN(C(=O)COCCOCc2cn(CCOc3ccc(Cn4c(-c5ccc(O)cc5)c(C)c5cc(O)ccc54)cc3)nn2)CC1	DC50 (Estrogen receptor [21]): > 10000 nM; GI50 (MCF7 [22]): > 10000 nM
			960			Oc1cccc(CN(CCCN2CCCCC2)CC2(c3ccccc3F)CCCC2)c1Cl	
3.2	4.7	> 10000	1.6	3250	2.1	Cc1c(-c2ccc(O)cc2)n(Cc2ccc(OCCn3cc(COCCOc4cccc5c4C(=O)N(C4CCC(=O)NC4=O)C5=O)nn3)cc2)c2ccc(O)cc12 (stereo not drawn)	DC50 (Estrogen receptor [20]): 2500 nM
		< 5	15	> 10000		Oc1cccc(CN(CC2(c3ccccc3F)CCCC2)c2ccccc2)c1Cl	
						C[C@]12CC[C@@H]3c4ccc(O)cc4C[C@@H](CCCCCCCCC[S+]([O-])CCCC(F)(F)C(F)(F)F)[C@H]3[C@@H]1CC[C@@H]2O (stereo partly drawn) [FULVESTRANT]	inhibition in vivo at 3 mg/kg (MCF7 [23]): 91.6%; Activity [24]: Non-Toxic
52	29	> 10000	5.3	34	14	Cc1ncsc1-c1ccc(CNC(=O)N2C[C@H](O)CC2C(=O)[C@H](NC(=O)C2(F)CC2)C(C)(C)C)c(OCCOCc2cn(CCOc3ccc(Cn4c(-c5ccc(O)cc5)c(C)c5cc(O)ccc54)cc3)nn2)c1 (stereo partly drawn)	DC50 (Estrogen receptor [15]): 27 nM
		> 10000	83	3100		Oc1cccc(CN(CCOCCN2CCCCC2)CC2(c3ccccc3F)CCCC2)c1Cl	
		> 10000	8	68		Oc1cccc(CN(CC2(c3ccccc3F)CCCC2)c2ccc(OCCN3CCCCC3)cc2)c1Cl	DC50 (Estrogen receptor [20]): 15 nM; Activity [25]: 70%
61	40	> 10000	7.3	51	24	CN[C@@H](C)C(=O)N[C@H](C(=O)N1CCC[C@H]1c1nc(C(=O)c2cccc(OCCOCc3cn(CCOc4ccc(Cn5c(-c6ccc(O)cc6)c(C)c6cc(O)ccc65)cc4)nn3)c2)cs1)C1CCCCC1	DC50 (Estrogen receptor [15]): 174 nM
		> 10000	> 10000	3140		CN(Cc1cccc(O)c1Cl)CC1(c2ccccc2OCCN2CCCCC2)CCCC1	
		< 5	62	> 10000		CN(Cc1cccc(O)c1Cl)CC1(c2ccc(OCCN3CCCCC3)cc2F)CCCC1	
24	45	460	71	> 10000	110	CN(Cc1cccc(O)c1Cl)C(C1CCCC1)C(F)(F)F (stereo not drawn)	
15	9.3	> 10000	22	211	6	Cc1ncsc1-c1ccc([C@H](C)NC(=O)[C@@H]2C[C@@H](O)CN2C(=O)[C@@H](NC(=O)COCCOCCOCc2cn(CCOc3ccc(Cn4c(-c5ccc(O)cc5)c(C)c5cc(O)ccc54)cc3)nn2)C(C)(C)C)cc1	DC50 (Estrogen receptor [20]): 9 nM
38	27	> 10000	22	335	18	Cc1ncsc1-c1ccc([C@H](C)NC(=O)[C@@H]2C[C@@H](O)CN2C(=O)[C@@H](NC(=O)COCCOCc2cn(CCOc3ccc(Cn4c(-c5ccc(O)cc5)c(C)c5cc(O)ccc54)cc3)nn2)C(C)(C)C)cc1	DC50 (Estrogen receptor [20]): 20 nM
8.1	7.2	550	15	> 10000	21	CN(Cc1cccc(O)c1Cl)CC1(c2ccccc2F)CCCC1	
